Assay [1] concerns the target T1, Endothelin-1 receptor (Homo sapiens) (UniProt P25101).
T1 sequence (whole entry): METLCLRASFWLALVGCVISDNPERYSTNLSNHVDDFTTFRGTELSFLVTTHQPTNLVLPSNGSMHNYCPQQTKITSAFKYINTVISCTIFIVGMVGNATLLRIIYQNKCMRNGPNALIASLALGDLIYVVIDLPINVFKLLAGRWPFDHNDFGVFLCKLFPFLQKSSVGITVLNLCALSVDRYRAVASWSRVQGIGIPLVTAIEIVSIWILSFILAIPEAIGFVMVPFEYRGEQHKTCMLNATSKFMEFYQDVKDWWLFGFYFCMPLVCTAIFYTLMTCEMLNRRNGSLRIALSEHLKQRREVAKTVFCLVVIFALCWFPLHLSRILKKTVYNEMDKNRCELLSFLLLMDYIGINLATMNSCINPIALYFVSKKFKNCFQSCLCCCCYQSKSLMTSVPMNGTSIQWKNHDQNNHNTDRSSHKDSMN
Description: Displacement of [3H]BQ-123 from human ETA receptor in human SK-N-MC cells at 10 ug/ml after 60 mins by scintillation counting. It is filed as cell-based. A digest of the protocol: (§1)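 Confluent human neuroblastoma SK-N-MC cells, which naturally express ETA, were PBS-washed and held 15 min at room temperature in DMEM with 0.1% BSA. […] Preincubation and incubation were 30 min each at 37 °C. Cells were then put on ice, washed, lysed in 1 M NaOH for 30 min and counted by scintillation. Results are % of specific binding.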
A general note: In a radioligand displacement assay an active substance lowers the binding of a labelled ligand.

Assay [2] concerns the target T2, Neuropeptide Y receptor type 1 (Homo sapiens) (UniProt P25929).
T2 sequence (whole entry): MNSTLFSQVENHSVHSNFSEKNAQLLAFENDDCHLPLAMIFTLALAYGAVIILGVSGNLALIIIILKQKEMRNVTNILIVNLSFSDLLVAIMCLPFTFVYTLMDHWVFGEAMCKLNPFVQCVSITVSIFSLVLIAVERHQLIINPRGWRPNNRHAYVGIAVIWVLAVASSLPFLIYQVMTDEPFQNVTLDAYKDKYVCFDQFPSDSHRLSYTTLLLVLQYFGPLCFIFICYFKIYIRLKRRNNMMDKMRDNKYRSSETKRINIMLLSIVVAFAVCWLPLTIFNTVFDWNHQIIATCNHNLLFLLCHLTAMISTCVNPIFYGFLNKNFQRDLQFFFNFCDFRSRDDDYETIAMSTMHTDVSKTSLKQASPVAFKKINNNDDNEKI
Nature of the assay: Displacement of [3H]NPY from neuropeptide Y1 receptor in human SK-N-MC cells at 10 ug/ml after 60 mins by scintillation counting. The class given is cell-based. In short, it runs like this:
(§2)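 SK-N-MC neuroblastoma cells, which natively express Y1, were grown to confluence, PBS-washed and equilibrated 15 min at room temperature in DMEM with 0.5% BSA. […] Steps were 30 min each at 37 °C, followed by ice, PBS wash, 1 M NaOH lysis for 30 min and scintillation counting. Results are % specific binding.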

Assay [3] addresses T2, Neuropeptide Y receptor type 1 (Homo sapiens). Nature of the assay: Displacement of [3H]NPY from neuropeptide Y1 receptor in human SK-N-MC cells at 100 ug/ml after 60 mins by scintillation counting. It is filed as cell-based. In short, it runs like this: as §2
The target of assay [4] is T1, Endothelin-1 receptor (Homo sapiens). Description: Displacement of [3H]BQ-123 from human ETA receptor in human SK-N-MC cells at 100 ug/ml after 60 mins by scintillation counting. The class given is cell-based. In short, it runs like this:
as §1

Assay [5] deals with Plasmodium falciparum. Description: Antimalarial activity against Plasmodium falciparum W2 after 24 hrs by microtiter plate assay. The settings on record: W2, 24 h. It is filed as functional, organism-based.
Assay [6] concerns Plasmodium falciparum. Description: Antimalarial activity against Plasmodium falciparum D6 after 24 hrs by microtiter plate assay. The class given is functional, organism-based. The settings on record: D6, 24 h.

Converted amounts (≈) assume the structure as drawn.

In general, IC50 refers to the midpoint of a concentration-inhibition curve.

`CC(C)C[C@H]1NC(=O)[C@@H](Cc2ccccc2)NC(=O)[C@@H](CC(C)C)NC(=O)[C@H](NC(=O)[C@@H](Cc2ccccc2)NC(=O)C(C)C)[C@H](C)OC(=O)[C@H](CO)NC(=O)[C@@H]([C@H](C)O)NC1=O`: the Activity was determined as 99% in assay [1], 100% in assay [2], 18% in assay [3] and 96% in assay [4].
As to `Nc1ncc(C2=CCNC(=O)c3[nH]c(Br)c(Br)c32)[nH]1`, the Activity is 78% in assay [1], 100% in assay [2], 81% in assay [3] and 68% in assay [4].
Turning to `N=C(NCCCCCCNC(=N)NC(=N)Nc1ccc(Cl)cc1)NC(=N)Nc1ccc(Cl)cc1`, the Activity in assay [1] came to 100%; in assay [2] it was 100%; in assay [3] it was 81%; in assay [4], 79%.
As for `Nc1nc([C@H]2[C@H](CNC(=O)c3cc(Br)c[nH]3)[C@@H](CNC(=O)c3cc(Br)c[nH]3)[C@@H]2c2c[nH]c(N)n2)c[nH]1`, the Activity in assay [1] came out at 100%; in assay [2], 95%; in assay [3], 12%; in assay [4] it was 80%.
On to `O=C1C[C@H]2S[C@H]3C[C@]2(C=C1Br)C1=C(N3)C(=O)c2[nH]cc3c2C1=NCC3`, for which the Activity stood at 100% in assay [1], 90% in assay [2], 40% in assay [3] and 79% in assay [4].
With `O=C1C2=C(C3=NCCc4c[nH]c1c43)C1(C=C(Br)C(O)C(Br)=C1)CCN2` (stereo unspecified), the Activity was 100% in assay [1], 82% in assay [2], 29% in assay [3] and 100% in assay [4].
With `CC/C=C/C(CC)CCC[C@@]1(CC)C[C@H](CC)[C@H](CC(=O)O)OO1` (stereo partly specified), the Activity in assay [1] is 100%; in assay [2], 100%; in assay [3] it was 56%; in assay [4] it was 68%.
Take `CN(C)CCc1c[nH]c2cc(Br)c(Br)cc12`: the Activity was 100% in assay [1], 100% in assay [2], 17% in assay [3] and 62% in assay [4].
As to `C/C=C1\NC(=O)[C@H](Cc2ccccc2)NC(=O)[C@@H](C(C)C)NC(=O)[C@@H]([C@@H](C)CC)NC(=O)[C@H](NC(=O)[C@H](NC(=O)[C@H](CCCN)NC(=O)[C@H]2CCCN2C(=O)[C@H](NC(=O)[C@@H](NC(=O)[C@@H](NC(=O)[C@H](NC(=O)CCCC(C)(C)O)C(C)C)[C@@H](C)O)C(C)C)C(C)C)[C@@H](C)CC)[C@H](C)OC(=O)[C@H](C(C)C)NC1=O`, the IC50 in assay [5] came out at 1.2 µg/mL (≈ 0.803 µM); in assay [6], 1.5 µg/mL (≈ 1 µM).
For the compound `CN(C)CCc1c[nH]c2ccc(Br)cc12`, the Activity came out at 97% in assay [1], 100% in assay [2], 76% in assay [3] and 89% in assay [4].
In the case of `CC/C=C/C(CC)CCC[C@@]1(CC)C[C@H](CC)[C@H](CC(=O)OC)OO1` (stereo partly specified), the Activity is 100% in assay [1], 100% in assay [2], 100% in assay [3] and 88% in assay [4].
As for `CC(=O)OC(C)C(OC(C)=O)C(CCCCCCCCCCCCC1=CC(C)OC1=O)C(=O)O` (stereo unspecified), the Activity in assay [1] was 98%; in assay [2] it was 100%; in assay [3], 86%; in assay [4], 79%.
